Measurements from different studies.
Lines come from different studies, so protocols differ.
Matrix: plasma

Compound	system	setting	endpoint	value
COc1ccc2[nH]cc(CCNc3nccc(Nc4cccc5c4ccn5C)n3)c2c1	mouse	intravenous, 9.5 mg/kg	Tmax	4.8 min
NCC(=O)Nc1ccc(-n2nc(C(F)(F)F)cc2-c2ccc3c(ccc4ccccc43)c2)cc1	mouse	oral, 80 mg/kg, single dose	Tmax	600 min
c1cc([C@H]2CC[C@]3(CC2)OO[C@]2(O3)C3CC4CC(C3)CC2C4)ccc1OCCN1CCOCC1	human	oral, 200 mg, patients	Cmax	339 ng/mL
CC[C@H](C)[C@H](NC(=O)[C@H](CC(C)C)NC(=O)[C@H](Cc1c[nH]c2ccccc12)NC(=O)[C@H](CCC(N)=O)NC(=O)[C@@H](NC(=O)[C@H](Cc1ccccc1)NC(=O)[C@H](C)NC(=O)[C@H](CCCCNC(=O)COCCOCCNC(=O)COCCOCCNC(=O)CC[C@H](NC(=O)CCCCCCCCCCCCCCCCCCC(=O)O)C(=O)O)NC(=O)[C@H](CCC(N)=O)NC(=O)[C@H](C)NC(=O)[C@@H](NC(=O)[C@H](CCCCN)NC(=O)[C@H](CC(=O)O)NC(=O)[C@H](CC(C)C)NC(=O)C(C)(C)NC(=O)[C@@H](NC(=O)[C@H](CO)NC(=O)[C@H](Cc1ccc(O)cc1)NC(=O)[C@H](CC(=O)O)NC(=O)[C@H](CO)NC(=O)[C@@H](NC(=O)[C@H](Cc1ccccc1)NC(=O)[C@@H](NC(=O)CNC(=O)[C@H](CCC(=O)O)NC(=O)C(C)(C)NC(=O)[C@@H](N)Cc1ccc(O)cc1)[C@@H](C)O)[C@@H](C)O)[C@@H](C)CC)[C@@H](C)CC)C(C)C)C(=O)N[C@@H](C)C(=O)NCC(=O)NCC(=O)N1CCC[C@H]1C(=O)N[C@@H](CO)C(=O)N[C@@H](CO)C(=O)NCC(=O)N[C@@H](C)C(=O)N1CCC[C@H]1C(=O)N1CCC[C@H]1C(=O)N1CCC[C@H]1C(=O)N[C@@H](CO)C(N)=O	human	subcutaneous, 1.5 mg, multiple doses, healthy volunteers	Cmax	198 ng/mL
N=C(N)NCCC[C@@H](NC(=O)[C@@H](N)Cc1ccccc1)C(=O)N[C@@H](Cc1ccccc1)C(=O)N[C@@H](CCCCN)C(N)=O	human	subcutaneous, 25 mg, patients	Cmax	973 ng/mL
N=c1c2c(-c3ccccc3)c(-c3ccccc3)n(Cc3ccccc3)c2ncn1[C@H]1CC[C@H](O)CC1	male cynomolgus monkey	oral, 1 mg/kg, single dose	bioavailability	> 80%
C=C(C)[C@@H]1CC[C@]2(NCCN3CCS(=O)(=O)CC3)CC[C@]3(C)[C@H](CC[C@@H]4[C@@]5(C)CC=C(C6=CC[C@@](COc7ncccc7C#N)(C(=O)O)CC6)C(C)(C)[C@@H]5CC[C@]43C)[C@@H]12	human	oral, 100 mg, single dose, fasted, tablet	Cmax	228 ng/mL
Cc1ccccc1C(=O)NN=Cc1ccc(O)c(Br)c1	mouse	intraperitoneal, 1.6 mg/kg	Tmax	30 min
